Bioassay records (PubChem BioAssay)
Hits are enriched below; roughly 3.3% of the tested compounds scored in any of these assays.
SENP8 block-1 = inhibitors of human SENP8 protease; Q96LD8; purified SENP8, Z-RLRGG-aminoluciferin cleavage, luminescence; inhibition, % at 10 µM; 330,000 compounds, 1.2% hits; AID 2540; in the data active means inhibition above about 50%
CendR NRP1 mod = alters CendR peptide binding to human NRP-1; FAM-RPARPAR peptide binding to NRP-1, fluorescence polarization; O14786; 360,000 compounds, 0.85% hits; inhibition, % at 25 µM;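 active means inhibition or corrected inhibition above about 18%, plus a signal ratio from 0.5 to 1.5, limit read from the data, passing the limit was not always enough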
Target sequence (O14786 whole entry, looked up): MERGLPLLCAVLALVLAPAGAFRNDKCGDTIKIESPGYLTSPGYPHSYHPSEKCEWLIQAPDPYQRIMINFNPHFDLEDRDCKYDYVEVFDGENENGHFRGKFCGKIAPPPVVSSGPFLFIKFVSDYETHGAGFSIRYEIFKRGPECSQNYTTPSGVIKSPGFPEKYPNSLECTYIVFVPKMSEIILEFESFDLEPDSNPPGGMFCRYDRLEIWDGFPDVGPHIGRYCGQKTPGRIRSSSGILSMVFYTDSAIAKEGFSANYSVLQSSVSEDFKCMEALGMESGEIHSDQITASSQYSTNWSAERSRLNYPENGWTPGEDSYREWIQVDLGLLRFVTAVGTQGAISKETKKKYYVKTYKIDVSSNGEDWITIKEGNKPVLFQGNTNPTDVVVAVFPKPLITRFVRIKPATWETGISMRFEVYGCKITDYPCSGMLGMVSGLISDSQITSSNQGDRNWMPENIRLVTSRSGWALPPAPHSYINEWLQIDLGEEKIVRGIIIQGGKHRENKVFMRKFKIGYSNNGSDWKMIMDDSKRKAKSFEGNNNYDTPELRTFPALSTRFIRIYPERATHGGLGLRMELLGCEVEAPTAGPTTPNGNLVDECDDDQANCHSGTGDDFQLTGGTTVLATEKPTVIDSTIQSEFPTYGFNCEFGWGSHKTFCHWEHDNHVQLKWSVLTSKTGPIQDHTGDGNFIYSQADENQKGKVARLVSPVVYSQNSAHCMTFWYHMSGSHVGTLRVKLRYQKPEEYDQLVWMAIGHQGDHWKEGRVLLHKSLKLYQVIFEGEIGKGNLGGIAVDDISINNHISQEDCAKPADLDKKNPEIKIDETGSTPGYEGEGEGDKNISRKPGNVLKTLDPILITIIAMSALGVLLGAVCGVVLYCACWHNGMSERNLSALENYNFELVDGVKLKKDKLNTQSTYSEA
SENP7 block = SENP7 protease inhibition | Q9BQF6 | recombinant SENP7, Z-RLRGG-aminoluciferin luminescence, 40 min | inhibition, % at 5 µM | 330,000 compounds, 1.5% hits | AID 434973;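 active means inhibition above about 50% at the single test dose, limit read from the data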;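 further: plate controls were DMSO with enzyme for no effect and no enzyme buffer wells for full effect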
SENP6 block = SENP6 protease inhibition. Q9GZR1. Recombinant SENP6 catalytic domain, aminoluciferin luminescence. inhibition, % at 10 µM. 330,000 compounds, 1.8% hits;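 active means inhibition above about 50% at the single tested dose, limit read from the data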;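 further: plate controls were DMSO wells with enzyme for no effect and DMSO wells lacking enzyme for full effect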
SENP8 block-2 = SENP8 (human) protease inhibition; Q96LD8; recombinant SENP8, Nedd8 substrate fluorescence; inhibition, % at 20 µM; 360,000 compounds, 0.64% hits; AID 602440; in the data active means inhibition mostly above about 40%, no sharp cut-off; inactive means mostly below about 27%
SENP1 inh = blocks the human SENP1 SUMO protease catalytic domain | recombinant SENP1 catalytic domain, CyPet-SUMO1-YPet FRET cleavage | inhibition, % at 10 µM | 360,000 compounds, 0.21% hits | AID 624204;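 active means inhibition at least 30% at 10 µM, raw YFP signal under a set limit, fluorescence ratio 0.5 to 1.5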;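 further: 0% = enzyme with DMSO and 100% = no enzyme wells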
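Assay system – human recombinant His6-tagged SENP1 catalytic domain enzyme · Input – SENP1 enzyme, 20 pM final · Buffer or medium – Tris pH 8 buffer plus EDTA, NaCl, BME, BSA, NP40, catalase · Schedule – 50 min reaction at room temperature · Technique – FRET read of cyan and yellow fluorescence · Control set – no-enzyme wells low, DMSO-plus-enzyme wells high control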
Numbers without * were called inactive; i = inactive; . = not tested or not shown.

SMILES	SENP8 block-1	CendR NRP1 mod	SENP7 block	SENP6 block	SENP8 block-2	SENP1 inh
COCC(C)n1c(SCC(=O)Nc2ccc3c(c2)OCCO3)nc2ccccc2c1=O (stereo unspecified)	3	22*	4	-6	3	1
CN1CCN(C2=C(Cl)C(=O)c3ccccc3C2=O)CC1	.	36*	.	.	73*	1
Nc1nc2ccc([N+](=O)[O-])cc2[nH]1	3	0	10	2	17	1
O=C(O)c1ccccc1CSc1ccccn1	-11	40*	1	5	3	1
Cn1c(O)c(/C=N/NC(=O)c2cc3ccccc3cc2O)c2ccccc21	93*	-131	11	97*	-251	-25
Cc1occc1C(=O)N/N=C/c1ccc(OCc2ccccc2)cc1	80*	3	90*	90*	16	3
CCCCCCCCN1C(=O)[C@H](CC(=O)NCCCN2CCCC2=O)C[C@@]2(C(=O)OC)CCCCC=C12	.	29*	.	.	9	2
Cc1noc(C)c1NC(=O)Nc1cccc2c1O[C@H](CN(C)C(=O)NC1CCCCC1)[C@@H](C)CN([C@H](C)CO)C2=O	8	25*	7	-5	16	2
Cc1ccc(NC(=S)Nc2cccc3ccccc23)cc1F	89*	18	49	93*	-389	-24
O=C(COC(=O)Cc1cccs1)NCc1ccc(F)cc1	-5	25*	-2	3	2	3
Cc1cn([C@H]2C[C@H](O)[C@@H](/C=C/C(=O)NCCc3ccc4c(c3)OCO4)O2)c(=O)[nH]c1=O	.	4	.	.	20	-1
CC(=O)Oc1ccc(/C=C2/C(=O)N(c3ccccc3)N=C2C)cc1	4	2	36	14	45*	2
O=C(CN1CCN(Cc2ccccc2)CC1)Nc1cccc(Cl)c1Cl	.	-21	.	.	18	4
CCOC(=O)CC1(CC)Oc2ccccc2N1S(=O)(=O)c1ccc(C)cc1 (stereo unspecified)	.	-3	.	.	29	2
Cc1ccc(/C=C(\C#N)C(=O)NC(C)C)o1	-2	2	0	-4	10	2
Cc1cccc(NC(=S)Nc2ccccn2)c1	-2	17	9	-4	2	-2
N#C/C(=N\Nc1ccc(S(=O)(=O)N2CCCCC2)cc1)C(N)=S	-2	-7	1	1	45*	5
CCc1nc2ccc(C(=O)Nc3ccc(OC)c(OC)c3)cn2c1N(C)Cc1nccs1	.	3	.	.	10	-24
COc1ccc(CN2C(=O)C(CC(=O)NCc3ccco3)CC(C(=O)N(C(C)C)C(C)C)=C2C)cc1 (stereo unspecified)	.	0	.	.	16	1
CCCCCCCCCc1conc1C(=O)/C=C/c1ccco1	.	-8	.	.	18	1
CCN(C(=O)COC(=O)c1c(NC(C)=O)sc(C)c1C)c1c(N)n(Cc2ccccc2)c(=O)[nH]c1=O	.	9	.	.	-66	-1
COc1cccc(C2CC(OCCF)=CC(=O)O2)c1 (stereo unspecified)	.	-19	.	.	24	5
Cc1cccc2c1Sc1ccc(Cl)cc1CC2N1CCNCC1 (stereo unspecified)	-36	.	12	-40	.	.
O=C(CC1C(=O)NC2CCCCC2N1C(=O)c1ccc(F)cc1)Nc1ccccc1 (stereo unspecified)	3	4	1	-14	2	0
O=C(CN1C(=O)NC2(CCCCCC2)C1=O)Nc1ccc(OC(F)(F)F)cc1	.	27*	.	.	20	1
SMILES	SENP8 block-1	CendR NRP1 mod	SENP7 block	SENP6 block	SENP8 block-2	SENP1 inh
COc1cc(NC(C)CCCNC(C)C)c2ncccc2c1OC (stereo unspecified)	.	24*	.	.	9	10
Cn1nc(C(C)(C)C)cc1N1C(=O)CCC1(C)C(=O)NC1CCCC1 (stereo unspecified)	.	8	.	.	12	2
Cc1cc2cc(CNC(=O)c3ccc(S(=O)(=O)N(C)C)cc3)ccc2n1C	5	10	1	10	-48	-2
N#C/C(=C(/O)CSc1ccccn1)c1nc2ccccc2s1	6	-16	-6	8	-8	-37
O=C(Cn1c(=O)oc2cc(S(=O)(=O)N3CCCC3)ccc21)Nc1ccccn1	.	3	.	.	-3	1
COc1cccc(-c2nc3n(n2)CCc2ccccc2-3)c1	.	-4	.	.	17	0
O=C(Cc1ccc(Br)cc1)N1CCN(c2ccc(F)cc2)CC1	-6	23*	2	-2	11	1
CC1(C)O[C@@H]2[C@H](O1)[C@@H](CO)O[C@H]2n1cnc2c(=O)[nH]cnc21	-5	26*	-4	-12	7	0
O=S(=O)(c1ccccc1)c1nc(-c2ccccc2Cl)oc1NCCCN1CCOCC1	13	-11	1	-9	-106	0
COc1cc(NC(=O)Nc2nnc([C@H]3C[C@H](O)[C@@H](CO)O3)s2)cc(OC)c1	.	9	.	.	-2	0
Cc1ccc(NC(=O)CCC(=O)N/N=C/c2cccnc2)cc1	4	1	-3	-8	10	0
c1ccc(-c2c3ccccc3nc3[nH]c4ccccc4c23)cc1	-8	-3	8	-3	-472	-119
C=CCc1ccc(OCCn2nnc3ccccc32)c(OC)c1	-10	27*	4	10	19	2
COc1ccc(NC(=O)N[C@H]2CC[C@@H](CC(=O)NC3CCC3)O[C@@H]2CO)cc1	.	14	.	.	23	2
COC(=O)C[C@@H]1C=C[C@@H](NC(C)=O)[C@@H](CO)O1	.	-2	.	.	10	0
COC(=O)C[C@H]1c2cc(C(F)(F)F)ccc2S(=O)(=O)N1C1CCCC1	1	24*	-1	1	8	1
COc1ccc(CNC(=O)C[C@H]2C[C@H](C(=O)N3CCOCC3)[C@@]3(CCC4CCCC4)c4[nH]c5cc(CCC(=O)N(C)C)ccc5c4CCN3C2=O)cc1OC	.	-4	0	.	3	1
Cn1c(Cn2c(=O)sc3ccccc32)nnc1SCC(=O)N1CCN(c2ccccc2)CC1	1	27*	-2	5	0	-1
O=[N+]([O-])c1ccc(/C=N/Nc2nc3ccccc3o2)cc1	-4	4	44	-1	19	5
CCOC(=O)[C@]12CCC=C1N(Cc1cccc3ccccc13)C(=O)[C@H](CC(=O)NCc1ccc(OC)c(OC)c1)C2	.	7	.	.	0	-1
CC(C)(C)OC(=O)NCCc1n[nH]c(=S)o1	-5	27*	1	-15	21	2
COc1cc([N+](=O)[O-])cc(/C=N/NC(=O)C(O)(c2ccccc2)c2ccccc2)c1O	-1	-14	-5	-8	50*	-7
COc1ccc(CN2CC[C@H]3C=CC[C@@H](C(=O)NCCc4ccccc4)[C@H]3C2=O)cc1OC	-1	24*	-5	-8	10	4
